Only some compounds are listed: those with a hit (about 4.1% of all), similar ones and a draw of the others.
KCNQ1 pot = potentiates or activates the human KCNQ1 potassium channel; CHO-K1 KCNQ1, thallium flux FluxOR fluorescence; hits give high values; B-score at 10 µM; 0.35% of 310,000 active; AID 2648;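 active = fluorescence ratio B-score, a plate-corrected score, at least three library SD, with initial intensity B-score within 5 SD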
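Schedule – 37 °C overnight plating, 90-min dark dye load, 20-min compound pretreatment · System – stable KCNQ1 CHO-K1 line · Probe or stimulus – thallium- and potassium-containing depolarizing buffer · Measured by – kinetic FluxOR fluorescence, 10 s baseline plus 110 s post-stimulus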
hERG rescue = shields human hERG channel from block by proarrhythmic agents. Q12809. CHO-hERG, FluxOR thallium flux, dofetilide IC70 present. activation (rescue from dofetilide block), less the hit threshold, % at 10 µM. 0.51% of 310,000 active. AID 1511;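 active = activation above the mean of controls blocked by dofetilide plus 5 SD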;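 also: thallium influx through hERG after potassium depolarization seen as dye fluorescence rise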
KCNK3 inh = human KCNK3 channel inhibition, primary screen; O14649; CHO-KCNK3 thallium flux, FluxOR fluorescence; hits give low values; B-score at 10 µM; 0.84% of 340,000 active; AID 602410;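 active = B-score under library mean minus 4 SD, starting fluorescence ratio at most library mean plus 5 SD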;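 also: more negative B-score means stronger inhibition of thallium flux through KCNK3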
Target sequence (O14649 whole entry, looked up): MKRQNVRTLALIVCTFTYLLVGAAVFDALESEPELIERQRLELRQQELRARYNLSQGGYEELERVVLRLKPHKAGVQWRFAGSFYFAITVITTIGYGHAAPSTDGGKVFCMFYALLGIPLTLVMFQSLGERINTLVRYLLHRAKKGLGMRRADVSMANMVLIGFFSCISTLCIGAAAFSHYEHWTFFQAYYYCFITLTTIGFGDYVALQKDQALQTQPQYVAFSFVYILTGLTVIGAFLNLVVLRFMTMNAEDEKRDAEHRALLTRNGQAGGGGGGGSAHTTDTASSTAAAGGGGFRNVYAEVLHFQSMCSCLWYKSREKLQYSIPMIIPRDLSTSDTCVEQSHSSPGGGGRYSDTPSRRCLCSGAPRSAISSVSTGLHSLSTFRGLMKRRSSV
Cl transport mod = modulators of human KCC2 chloride dependent transport. 2.2% of 190,000 active. KCC2 cells, thallium flux FluoZin-2 fluorescence. B-score of Tl+ flux slope (higher = more flux/activation; lower = inhibition) at 10 µM. Q9H2X9;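 active = thallium flux slope and its plate-corrected score both differing from the plate sample mean at a set confidence after two filtering rounds, in either direction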;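 also: slope of fluorescence scaled to starting intensity during 10 to 20 s after thallium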
KCNQ1 inh = inhibitors of human KCNQ1 potassium channel; 1.3% of 310,000 active; CHO-K1 KCNQ1, FluxOR thallium flux fluorescence; hits give high values; AID 2642; B-score at 10 µM; P51787;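 active = compounds whose thallium flux B-score, printed positive for inhibition, exceeds three library SD while starting fluorescence stays within three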;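 also: channel opened by potassium depolarization with thallium stimulus after 20 min compound exposure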
KCNK9 inh = inhibitors of human KCNK9 two-pore domain potassium channel; HEK293 KCNK9, FluxOR thallium flux fluorescence; hits give low values; B-score at 10 µM; 1.2% of 310,000 active; AID 488922;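 active = ratio B-score over 3 SD below the library mean, with starting fluorescence within 5 SD of its mean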;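 also: negative B-score means less thallium flux so channel inhibition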
Target sequence (Q9NPC2 whole entry, looked up, the tested form may be a part): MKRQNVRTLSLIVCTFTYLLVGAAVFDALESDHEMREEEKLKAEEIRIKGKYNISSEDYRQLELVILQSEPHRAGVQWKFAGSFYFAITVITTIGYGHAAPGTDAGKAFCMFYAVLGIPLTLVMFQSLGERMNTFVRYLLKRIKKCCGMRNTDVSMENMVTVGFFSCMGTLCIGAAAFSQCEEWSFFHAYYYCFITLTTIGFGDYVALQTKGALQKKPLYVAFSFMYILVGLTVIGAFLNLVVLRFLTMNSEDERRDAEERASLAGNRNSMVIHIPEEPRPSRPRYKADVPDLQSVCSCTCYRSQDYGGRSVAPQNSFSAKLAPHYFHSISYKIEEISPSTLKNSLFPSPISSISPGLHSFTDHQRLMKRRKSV
KCC2 secondary = confirmation of human KCC2 transport modulators. 15% of 3,700 active. shares compounds with Cl transport mod. normalised thallium flux (F/F0 slope) at 10 µM. HEK293-KCC2, thallium flux, FluoZin2 fluorescence; hits give high values. AID 1713;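 active = thallium flux slope above the same plate's solvent-only control mean plus 3 SD; inconclusive = the two replicate wells disagree; inactive = no significant difference from solvent-only control wells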
KCC2 bumet counter = bumetanide-insensitive thallium flux in KCC2 cells with ouabain, counter-screen | shares compounds with Cl transport mod | HEK293-KCC2 + bumetanide/ouabain, thallium flux FluoZin2; hits give high values | normalized thallium flux at 10 µM | 49% of 3,700 active | AID 1714;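 active = thallium entry rate above the same plate's blocked-transporter control wells by more than 3 SD; inconclusive = the two repeat wells disagree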;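 also: raw slope of fluorescence over initial fluorescence between 10 and 20 s after thallium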
KCC2 secondary2 = KCC2 (human) modulation, second secondary assay; shares compounds with Cl transport mod; HEK293-KCC2, thallium flux FluoZin2 fluorescence; actives lie on both sides; F/F0 rise rate, 10–20 s post-thallium; normalized thallium flux at 10 µM; 23% of 3,700 active; AID 1715;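 active = thallium flux slope more than 3 SD above or below the plate's solvent-only control mean, mostly below; inconclusive = the two repeat wells disagreed; inactive = no significant shift from solvent-only controls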
HEK counter1 = parental HEK flux effect, counter-screen; shares compounds with Cl transport mod; HEK293 parental cells, thallium flux FluoZin2, ouabain; baseline-ratio fluorescence slope, 10–20 s after thallium; thallium flux rate (normalised fluorescence) at 10 µM; 46% of 3,700 active; AID 1716;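 active = thallium flux rate significantly above the same plate's solvent-only control wells, beyond their mean plus 3 SD; inconclusive = the two replicate wells gave conflicting results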
KCC2 ouabain = modulates human KCC2 on retest with ouabain. shares compounds with Cl transport mod. HEK293-KCC2, thallium flux FluoZin2 fluorescence; bidirectional: low = inhibitor, high = activator. raw Tl+ flux slope (below DMSO = inhibition, above = activation) at 10 µM. 48% of 3,700 active. AID 1717;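 active = thallium flux slope beyond 3 SD from same-plate DMSO control mean in most replicates, usually higher, sometimes lower; inconclusive = repeat tests gave conflicting results; inactive = no significant difference from controls in most replicates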;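 also: slope of initial-normalized fluorescence between seconds 10 and 20 after thallium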
HEK293 Tl flux2 = counter-screen for KCC2 modulators: effect in parental HEK293 cells; 33% of 3,700 active; shares compounds with Cl transport mod; thallium flux FluoZin-2 fluorescence slope; thallium flux slope at 10 µM;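 active = thallium flux slope above the same plate's solvent-control mean plus 3 SD in both duplicate wells; inconclusive = duplicate wells that disagreed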;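 also: run without ouabain in cells lacking the KCC2 cotransporter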
Numbers stand for hits.

Cn1nccc1C(=O)OCC(=O)Nc1nc(-c2ccccc2)cs1 was read as KCNQ1 pot inactive, hERG rescue inactive, KCNK3 inh inactive, Cl transport mod -5.3, KCNQ1 inh inactive, KCNK9 inh inactive, KCC2 secondary inactive, KCC2 bumet counter inactive, KCC2 secondary2 0.022, HEK counter1 inactive, KCC2 ouabain inactive and HEK293 Tl flux2 inactive.
`CCOc1cc(CNc2ccc(N3CCOCC3)cc2)cc(Br)c1OCC` gave KCNQ1 pot inactive, hERG rescue inactive, KCNK3 inh inactive, Cl transport mod inactive, KCNQ1 inh inactive and KCNK9 inh inactive.
Screening CC(C)n1c(=S)[nH]c2cc(Cl)ccc21 returned KCNQ1 pot inactive, hERG rescue inactive, KCNK3 inh inactive, Cl transport mod 28, KCNQ1 inh inactive, KCNK9 inh inactive, KCC2 secondary 0.016, KCC2 bumet counter 0.09, KCC2 secondary2 inactive, HEK counter1 0.03, KCC2 ouabain 0.039 and HEK293 Tl flux2 0.015.
For Cc1ccc(C)n1NC(=O)c1ccccc1 the results were KCNQ1 pot inactive, hERG rescue inactive, KCNK3 inh inactive, Cl transport mod -5.84, KCNQ1 inh inactive, KCNK9 inh inactive, KCC2 secondary inactive, KCC2 bumet counter inconclusive, KCC2 secondary2 inactive, HEK counter1 inactive, KCC2 ouabain inactive and HEK293 Tl flux2 inactive.
Screening Cc1nnc(NC(=O)CSc2nnc3c(n2)[nH]c2ccc(Br)cc23)s1 returned KCNQ1 pot inactive, hERG rescue inactive, KCNK3 inh inactive, KCNQ1 inh inactive and KCNK9 inh inactive.
For Cc1cc(C)n2c(SCc3nnc(-c4cccs4)o3)nnc2n1 the results were KCNQ1 pot inactive, hERG rescue inactive, KCNK3 inh inactive, Cl transport mod inactive, KCNQ1 inh inactive and KCNK9 inh inactive.
For Cc1ccc(S(=O)(=O)N2[C@@H](c3ccc4c(c3)OCO4)C(C(=O)O)=C[C@H]2CC2CCCC2)cc1 the results were KCNK3 inh inactive.
`O=C(NCCC(=O)N1CCC2(CC1)NCCc1[nH]cnc12)c1cccc(C(F)(F)F)c1` gave KCNQ1 pot inactive, hERG rescue inactive, KCNK3 inh inactive, KCNQ1 inh inactive and KCNK9 inh inactive.
Fc1ccc(NC(=S)Nc2ccc(F)c(Cl)c2)cc1Cl was read as KCNQ1 pot inactive, hERG rescue inactive, KCNK3 inh -9.2, Cl transport mod -4.3, KCNQ1 inh 13, KCNK9 inh -6.7, KCC2 secondary inactive, KCC2 bumet counter inactive, KCC2 secondary2 inconclusive, HEK counter1 0.0059, KCC2 ouabain 0.013 and HEK293 Tl flux2 inconclusive.
For Oc1ccccc1/C=N/Nc1nc2ccccc2o1 the results were KCNQ1 pot inactive, hERG rescue inactive, KCNK3 inh inactive, Cl transport mod 7.2, KCNQ1 inh inactive, KCNK9 inh inactive, KCC2 secondary inactive, KCC2 bumet counter 0.012, KCC2 secondary2 inactive, HEK counter1 0.012, KCC2 ouabain inconclusive and HEK293 Tl flux2 0.016.
`CCOC(=O)N1CCN(C(=O)c2cccc(-n3c(=S)[nH]c4cc(Cl)ccc4c3=O)c2)CC1` gave KCNQ1 pot inactive, hERG rescue inactive, KCNK3 inh inactive, KCNQ1 inh inactive, KCNK9 inh inactive, KCC2 secondary inactive, KCC2 bumet counter 0.012, KCC2 secondary2 inconclusive, HEK counter1 0.017, KCC2 ouabain 0.025 and HEK293 Tl flux2 0.02.
For CCn1c(SCC(=O)Nc2nc3ccccc3s2)nc2c(c1=O)SC(C)C2 (stereo not drawn) the results were KCNQ1 pot inactive, hERG rescue inactive, Cl transport mod -4.1, KCNQ1 inh inactive, KCNK9 inh inactive, KCC2 secondary inactive, KCC2 bumet counter inactive, KCC2 secondary2 inactive, HEK counter1 0.0057, KCC2 ouabain 0.02 and HEK293 Tl flux2 inactive.
`Cc1ccc(-c2csc3ncnc(SCC(N)=O)c23)cc1` gave KCNQ1 pot inactive, hERG rescue inactive, KCNK3 inh inactive, Cl transport mod 7.89, KCNQ1 inh inactive, KCNK9 inh inactive, KCC2 secondary 0.0178, KCC2 bumet counter 0.0603, KCC2 secondary2 inactive, HEK counter1 inconclusive, KCC2 ouabain 0.0498 and HEK293 Tl flux2 inconclusive.
Screening CC1=CC(=O)C(C(C)C)=C/C1=N\OC(=O)c1cccc2nc(C)oc12 returned KCNQ1 pot inactive, hERG rescue inactive, KCNK3 inh inactive, Cl transport mod inactive, KCNQ1 inh inactive and KCNK9 inh inactive.
Screening CCOc1ccc(Nc2nc(NCCN3CCOCC3)nc(OC)n2)cc1 returned KCNQ1 pot inactive, hERG rescue inactive, KCNK3 inh inactive, KCNQ1 inh inactive, KCNK9 inh inactive, KCC2 secondary inactive, KCC2 bumet counter inconclusive, KCC2 secondary2 inactive, HEK counter1 inactive, KCC2 ouabain inactive and HEK293 Tl flux2 inactive.
Screening S=c1nc[nH]c2c1cnn2-c1ccccc1 returned KCNQ1 pot 19, hERG rescue inactive, KCNK3 inh inactive, Cl transport mod 149, KCNQ1 inh inactive, KCNK9 inh inactive, KCC2 secondary 0.052, KCC2 bumet counter 0.16, KCC2 secondary2 0.067, HEK counter1 0.093, KCC2 ouabain 0.11 and HEK293 Tl flux2 0.051.
Screening Cc1ccc(-c2csc(Cc3nc(-c4cc5ccccc5oc4=O)cs3)n2)cc1 returned KCNQ1 pot inactive, hERG rescue inactive, KCNK3 inh inactive, KCNQ1 inh inactive, KCNK9 inh inactive, KCC2 secondary inactive, KCC2 bumet counter inactive, KCC2 secondary2 inactive, HEK counter1 inactive, KCC2 ouabain inactive and HEK293 Tl flux2 inactive.

High-throughput results deposited in PubChem by several laboratories.
